Reference: ChEMBL document CHEMBL2424622, “Development of amino-pyrimidine inhibitors of c-Jun N-terminal kinase (JNK): kinase profiling guided optimization of a 1,2,3-benzotriazole lead” (Bioorg Med Chem Lett, 2013)

Assays:
[1] = molecular target: Ribosomal protein S6 kinase alpha-3 (Homo sapiens) (UniProt P51812); assay: Competitive binding affinity to RPS6KA3 domain 1 (unknown origin) at 10 uM in presence of ATP relative to control
Summary of the method: (§1)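 In vitro ATP-site competition binding assay across a diverse panel of 128 kinases, with compound tested at a single concentration. Kinase selectivity scores (S15) were calculated from the panel profiles.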

[2] = molecular target: MAP kinase-interacting serine/threonine-protein kinase 2 (Homo sapiens) (UniProt Q9HBH9); assay: Competitive binding affinity to MKNK2 (unknown origin) at 10 uM in presence of ATP relative to control; summary of the method: as §1
[3] = molecular target: Tyrosine-protein kinase Blk (Homo sapiens) (UniProt P51451); assay: Competitive binding affinity to BLK (unknown origin) at 10 uM in presence of ATP relative to control
[4] = molecular target: Ephrin type-A receptor 4 (Homo sapiens) (UniProt P54764); assay: Competitive binding affinity to EPHA4 (unknown origin) at 10 uM in presence of ATP relative to control
Summary of the method: (§2)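 In vitro ATP-site competition binding assay, part of profiling against a diverse panel of 128 kinases. Each compound was tested at a single concentration of 10 µM. Kinome selectivity was summarized as S15 selectivity scores.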

[5] = molecular target: Mitogen-activated protein kinase kinase kinase 4 (Homo sapiens) (UniProt Q9Y6R4); assay: Competitive binding affinity to MAP3K4 (unknown origin) at 10 uM in presence of ATP relative to control; summary of the method: as §2
[6] = molecular target: T1, Aurora kinase A (Homo sapiens) (UniProt O14965); assay: Competitive binding affinity to AURKA (unknown origin) at 10 uM in presence of ATP relative to control
T1 sequence (whole entry): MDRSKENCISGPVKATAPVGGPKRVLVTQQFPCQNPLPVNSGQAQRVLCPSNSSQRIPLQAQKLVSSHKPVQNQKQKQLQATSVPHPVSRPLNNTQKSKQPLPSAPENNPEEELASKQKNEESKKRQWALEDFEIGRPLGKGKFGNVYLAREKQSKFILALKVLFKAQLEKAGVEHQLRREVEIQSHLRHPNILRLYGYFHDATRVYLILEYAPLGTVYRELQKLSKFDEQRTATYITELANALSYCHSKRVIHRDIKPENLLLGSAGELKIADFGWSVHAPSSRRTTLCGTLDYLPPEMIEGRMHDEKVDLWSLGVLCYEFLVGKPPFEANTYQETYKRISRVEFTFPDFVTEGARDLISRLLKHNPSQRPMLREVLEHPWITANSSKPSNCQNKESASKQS

[7] = molecular target: T2, Serine/threonine-protein kinase PLK4 (Homo sapiens) (UniProt O00444); assay: Competitive binding affinity to PLK4 (unknown origin) at 10 uM in presence of ATP relative to control; summary of the method: as §1
T2 sequence (whole entry): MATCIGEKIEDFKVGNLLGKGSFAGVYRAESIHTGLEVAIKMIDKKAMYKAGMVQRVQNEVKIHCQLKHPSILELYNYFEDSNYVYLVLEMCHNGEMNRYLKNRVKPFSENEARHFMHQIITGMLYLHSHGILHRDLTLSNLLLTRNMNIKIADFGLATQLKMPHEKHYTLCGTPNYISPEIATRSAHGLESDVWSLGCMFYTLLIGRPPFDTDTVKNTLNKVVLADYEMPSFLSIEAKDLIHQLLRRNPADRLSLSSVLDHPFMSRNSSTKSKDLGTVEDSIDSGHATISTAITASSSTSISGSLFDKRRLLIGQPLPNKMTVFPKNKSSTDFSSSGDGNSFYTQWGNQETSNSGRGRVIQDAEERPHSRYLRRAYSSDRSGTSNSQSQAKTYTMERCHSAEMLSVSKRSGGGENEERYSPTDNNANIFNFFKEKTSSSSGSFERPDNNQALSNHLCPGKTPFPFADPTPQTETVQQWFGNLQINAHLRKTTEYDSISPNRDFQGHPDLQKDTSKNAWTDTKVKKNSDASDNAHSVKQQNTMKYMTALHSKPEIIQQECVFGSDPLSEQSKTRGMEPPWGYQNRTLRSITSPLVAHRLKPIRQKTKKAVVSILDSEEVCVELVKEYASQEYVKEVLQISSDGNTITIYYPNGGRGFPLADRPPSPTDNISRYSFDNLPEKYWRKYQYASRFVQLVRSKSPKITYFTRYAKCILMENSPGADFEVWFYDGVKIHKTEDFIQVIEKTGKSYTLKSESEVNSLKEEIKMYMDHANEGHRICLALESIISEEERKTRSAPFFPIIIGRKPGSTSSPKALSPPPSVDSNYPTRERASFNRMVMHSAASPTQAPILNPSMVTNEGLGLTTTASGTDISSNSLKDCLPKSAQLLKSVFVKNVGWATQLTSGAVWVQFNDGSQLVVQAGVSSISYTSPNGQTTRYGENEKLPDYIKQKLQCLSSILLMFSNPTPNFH

[8] = molecular target: Calcium/calmodulin-dependent protein kinase type 1 (Homo sapiens, UniProt Q14012); assay: Competitive binding affinity to CAMK1 (unknown origin) at 10 uM in presence of ATP relative to control
[9] = molecular target: Calcium/calmodulin-dependent protein kinase type II subunit beta (Homo sapiens) (UniProt Q13554); assay: Competitive binding affinity to CAMK2B (unknown origin) at 10 uM in presence of ATP relative to control
[10] = molecular target: Receptor tyrosine-protein kinase erbB-2 (Homo sapiens) (UniProt P04626); assay: Competitive binding affinity to ERBB2 (unknown origin) at 10 uM in presence of ATP relative to control; summary of the method: as §2
[11] = molecular target: T3, Myotonin-protein kinase (Homo sapiens) (UniProt Q09013); assay: Competitive binding affinity to DMPK (unknown origin) at 10 uM in presence of ATP relative to control
T3 sequence (whole entry): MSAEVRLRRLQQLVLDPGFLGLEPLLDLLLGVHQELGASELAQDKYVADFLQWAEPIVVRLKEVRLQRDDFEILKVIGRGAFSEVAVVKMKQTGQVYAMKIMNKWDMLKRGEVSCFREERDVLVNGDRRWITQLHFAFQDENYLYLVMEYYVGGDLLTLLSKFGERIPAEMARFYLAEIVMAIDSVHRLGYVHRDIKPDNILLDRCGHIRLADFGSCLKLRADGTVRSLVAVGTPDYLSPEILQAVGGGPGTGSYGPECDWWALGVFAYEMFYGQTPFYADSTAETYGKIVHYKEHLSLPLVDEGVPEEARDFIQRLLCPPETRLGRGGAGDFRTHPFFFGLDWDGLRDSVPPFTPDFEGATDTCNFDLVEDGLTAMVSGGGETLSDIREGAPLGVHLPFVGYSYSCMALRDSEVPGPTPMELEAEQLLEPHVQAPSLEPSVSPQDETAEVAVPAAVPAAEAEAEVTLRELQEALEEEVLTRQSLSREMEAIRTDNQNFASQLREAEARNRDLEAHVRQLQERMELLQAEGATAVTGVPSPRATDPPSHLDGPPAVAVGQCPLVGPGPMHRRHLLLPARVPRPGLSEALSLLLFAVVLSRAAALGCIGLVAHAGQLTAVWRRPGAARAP

Sequence of Mitogen-activated protein kinase kinase kinase 4 (Homo sapiens) (Q9Y6R4 whole entry): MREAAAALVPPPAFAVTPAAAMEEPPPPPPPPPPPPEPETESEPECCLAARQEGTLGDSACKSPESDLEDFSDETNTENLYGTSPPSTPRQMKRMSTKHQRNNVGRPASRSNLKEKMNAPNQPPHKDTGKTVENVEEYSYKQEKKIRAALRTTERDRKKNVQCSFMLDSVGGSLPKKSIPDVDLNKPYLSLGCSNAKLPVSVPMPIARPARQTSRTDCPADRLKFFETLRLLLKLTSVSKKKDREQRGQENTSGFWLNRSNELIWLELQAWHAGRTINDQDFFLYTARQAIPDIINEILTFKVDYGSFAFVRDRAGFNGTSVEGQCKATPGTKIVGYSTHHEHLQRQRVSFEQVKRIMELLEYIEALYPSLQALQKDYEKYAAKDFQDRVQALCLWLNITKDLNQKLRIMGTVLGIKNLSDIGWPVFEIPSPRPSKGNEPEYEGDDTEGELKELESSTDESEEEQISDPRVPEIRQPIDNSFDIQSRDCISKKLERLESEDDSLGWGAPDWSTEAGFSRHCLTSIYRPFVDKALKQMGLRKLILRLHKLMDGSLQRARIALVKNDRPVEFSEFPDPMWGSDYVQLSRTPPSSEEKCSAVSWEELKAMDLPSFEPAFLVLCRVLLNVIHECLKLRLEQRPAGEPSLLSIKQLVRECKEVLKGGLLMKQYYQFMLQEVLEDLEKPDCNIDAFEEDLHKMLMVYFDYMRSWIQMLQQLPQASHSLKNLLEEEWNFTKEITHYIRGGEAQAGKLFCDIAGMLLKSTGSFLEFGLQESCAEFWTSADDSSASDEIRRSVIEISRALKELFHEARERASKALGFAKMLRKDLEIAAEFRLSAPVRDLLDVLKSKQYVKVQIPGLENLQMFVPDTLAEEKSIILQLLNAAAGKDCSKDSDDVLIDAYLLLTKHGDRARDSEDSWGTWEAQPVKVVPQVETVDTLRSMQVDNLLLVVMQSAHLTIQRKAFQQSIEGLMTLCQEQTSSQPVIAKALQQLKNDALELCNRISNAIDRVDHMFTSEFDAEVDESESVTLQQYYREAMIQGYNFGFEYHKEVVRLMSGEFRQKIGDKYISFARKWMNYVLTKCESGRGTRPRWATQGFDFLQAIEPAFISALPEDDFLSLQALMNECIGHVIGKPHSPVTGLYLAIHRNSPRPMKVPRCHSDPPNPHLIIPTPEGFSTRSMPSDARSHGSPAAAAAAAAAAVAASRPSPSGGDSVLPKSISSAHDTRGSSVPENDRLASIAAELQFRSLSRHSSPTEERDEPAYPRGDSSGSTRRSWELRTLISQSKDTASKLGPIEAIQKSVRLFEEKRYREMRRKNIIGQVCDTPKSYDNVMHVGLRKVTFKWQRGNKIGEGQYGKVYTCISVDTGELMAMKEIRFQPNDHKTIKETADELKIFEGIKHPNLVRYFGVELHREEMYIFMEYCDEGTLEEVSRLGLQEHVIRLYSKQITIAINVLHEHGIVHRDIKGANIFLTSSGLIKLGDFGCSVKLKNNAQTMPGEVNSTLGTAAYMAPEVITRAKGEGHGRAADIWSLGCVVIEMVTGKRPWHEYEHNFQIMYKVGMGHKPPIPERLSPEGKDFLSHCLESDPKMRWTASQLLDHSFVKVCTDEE
Sequence of MAP kinase-interacting serine/threonine-protein kinase 2 (Homo sapiens) (Q9HBH9 whole entry, looked up): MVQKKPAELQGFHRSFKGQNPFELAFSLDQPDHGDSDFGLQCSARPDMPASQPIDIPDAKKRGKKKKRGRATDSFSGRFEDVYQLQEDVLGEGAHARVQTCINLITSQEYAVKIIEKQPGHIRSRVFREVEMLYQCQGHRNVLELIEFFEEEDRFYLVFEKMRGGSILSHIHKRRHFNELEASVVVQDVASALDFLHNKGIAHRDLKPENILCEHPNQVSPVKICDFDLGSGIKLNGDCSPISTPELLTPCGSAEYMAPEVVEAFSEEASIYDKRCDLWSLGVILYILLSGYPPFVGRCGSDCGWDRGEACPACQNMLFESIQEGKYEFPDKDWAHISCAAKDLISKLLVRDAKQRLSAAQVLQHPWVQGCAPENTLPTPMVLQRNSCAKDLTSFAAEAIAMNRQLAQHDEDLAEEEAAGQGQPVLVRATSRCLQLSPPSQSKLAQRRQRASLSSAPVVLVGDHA
Sequence of Calcium/calmodulin-dependent protein kinase type 1 (Q14012 whole entry, looked up): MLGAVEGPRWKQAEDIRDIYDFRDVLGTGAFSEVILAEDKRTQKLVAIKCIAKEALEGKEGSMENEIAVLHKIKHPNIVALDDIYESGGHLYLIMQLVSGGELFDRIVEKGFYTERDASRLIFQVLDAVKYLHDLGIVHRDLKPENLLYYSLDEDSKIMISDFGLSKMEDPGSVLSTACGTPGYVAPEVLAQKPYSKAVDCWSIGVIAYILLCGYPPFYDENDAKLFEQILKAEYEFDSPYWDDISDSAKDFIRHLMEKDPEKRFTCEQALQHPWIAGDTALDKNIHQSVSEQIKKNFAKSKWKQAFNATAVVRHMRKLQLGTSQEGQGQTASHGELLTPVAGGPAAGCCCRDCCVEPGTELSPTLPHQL
Sequence of Ephrin type-A receptor 4 (Homo sapiens) (P54764 whole entry): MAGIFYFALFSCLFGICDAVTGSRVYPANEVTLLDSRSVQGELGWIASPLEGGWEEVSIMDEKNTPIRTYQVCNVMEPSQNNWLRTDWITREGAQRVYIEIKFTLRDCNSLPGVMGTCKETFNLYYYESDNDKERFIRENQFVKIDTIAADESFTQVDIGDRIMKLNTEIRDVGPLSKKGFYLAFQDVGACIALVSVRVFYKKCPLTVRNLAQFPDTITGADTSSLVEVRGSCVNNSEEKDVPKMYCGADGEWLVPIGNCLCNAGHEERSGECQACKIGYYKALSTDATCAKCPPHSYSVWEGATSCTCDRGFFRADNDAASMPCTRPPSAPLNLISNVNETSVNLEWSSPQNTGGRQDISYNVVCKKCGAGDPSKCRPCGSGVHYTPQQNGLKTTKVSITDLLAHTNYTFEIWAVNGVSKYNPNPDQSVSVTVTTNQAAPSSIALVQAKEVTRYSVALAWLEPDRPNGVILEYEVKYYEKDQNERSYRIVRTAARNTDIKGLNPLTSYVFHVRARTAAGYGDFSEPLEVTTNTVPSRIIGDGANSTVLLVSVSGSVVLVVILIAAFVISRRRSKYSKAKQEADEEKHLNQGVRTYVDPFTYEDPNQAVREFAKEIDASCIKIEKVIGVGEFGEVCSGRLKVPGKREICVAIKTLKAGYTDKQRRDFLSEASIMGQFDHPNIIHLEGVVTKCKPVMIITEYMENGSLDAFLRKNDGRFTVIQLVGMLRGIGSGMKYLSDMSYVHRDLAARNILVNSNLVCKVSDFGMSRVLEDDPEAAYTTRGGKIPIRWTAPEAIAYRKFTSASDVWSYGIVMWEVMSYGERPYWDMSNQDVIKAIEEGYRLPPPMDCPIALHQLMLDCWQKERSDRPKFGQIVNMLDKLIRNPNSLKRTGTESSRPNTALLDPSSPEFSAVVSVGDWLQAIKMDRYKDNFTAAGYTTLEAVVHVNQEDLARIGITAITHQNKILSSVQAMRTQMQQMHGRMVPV
Sequence of Receptor tyrosine-protein kinase erbB-2 (Homo sapiens) (P04626 whole entry): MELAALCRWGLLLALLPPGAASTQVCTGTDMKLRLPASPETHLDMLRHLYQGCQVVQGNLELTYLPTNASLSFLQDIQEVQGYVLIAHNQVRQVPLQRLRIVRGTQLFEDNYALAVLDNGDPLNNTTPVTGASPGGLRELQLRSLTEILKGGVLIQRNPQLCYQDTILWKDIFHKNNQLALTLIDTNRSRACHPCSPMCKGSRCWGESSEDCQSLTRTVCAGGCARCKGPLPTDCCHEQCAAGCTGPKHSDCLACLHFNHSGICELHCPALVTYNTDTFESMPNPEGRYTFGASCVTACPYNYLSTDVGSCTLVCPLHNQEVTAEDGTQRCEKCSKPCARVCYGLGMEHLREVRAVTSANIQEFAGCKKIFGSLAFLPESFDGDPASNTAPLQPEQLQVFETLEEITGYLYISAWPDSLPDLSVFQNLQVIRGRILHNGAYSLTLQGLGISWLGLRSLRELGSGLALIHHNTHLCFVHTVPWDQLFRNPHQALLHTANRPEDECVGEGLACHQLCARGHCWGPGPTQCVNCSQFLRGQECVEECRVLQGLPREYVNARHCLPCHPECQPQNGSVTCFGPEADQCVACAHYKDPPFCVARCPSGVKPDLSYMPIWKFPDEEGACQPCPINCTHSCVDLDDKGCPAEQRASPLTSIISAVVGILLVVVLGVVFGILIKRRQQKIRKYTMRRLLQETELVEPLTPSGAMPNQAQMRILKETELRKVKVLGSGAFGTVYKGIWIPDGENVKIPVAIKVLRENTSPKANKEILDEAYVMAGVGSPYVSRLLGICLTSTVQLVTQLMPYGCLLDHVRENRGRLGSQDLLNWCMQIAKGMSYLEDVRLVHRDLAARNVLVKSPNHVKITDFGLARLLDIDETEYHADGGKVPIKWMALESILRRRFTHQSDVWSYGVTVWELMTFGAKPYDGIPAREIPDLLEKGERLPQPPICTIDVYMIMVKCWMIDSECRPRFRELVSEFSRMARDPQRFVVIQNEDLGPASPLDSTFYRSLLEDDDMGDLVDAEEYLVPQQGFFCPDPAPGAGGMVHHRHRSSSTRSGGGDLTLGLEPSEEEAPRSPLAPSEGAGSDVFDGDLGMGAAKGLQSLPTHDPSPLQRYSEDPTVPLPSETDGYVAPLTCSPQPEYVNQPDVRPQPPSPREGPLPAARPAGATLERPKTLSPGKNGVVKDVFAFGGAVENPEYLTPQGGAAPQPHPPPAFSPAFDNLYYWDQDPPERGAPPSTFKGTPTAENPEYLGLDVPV

SMILES	inhibition [1] [%]	inhibition [2] [%]	inhibition [3] [%]	inhibition [4] [%]	inhibition [5] [%]	inhibition [6] [%]	inhibition [7] [%]	inhibition [8] [%]	inhibition [9] [%]	inhibition [10] [%]	inhibition [11] [%]
O[C@H]1CC[C@H](Nc2nccc(-n3nnc4ccccc43)n2)CC1	77	86	88	< 50	< 50	< 50	< 50	< 50	67	< 50	< 50
CS(=O)(=O)CCCOc1cccc2c1ccn2-c1ccnc(N[C@H]2CC[C@H](C(=O)N3CCC(O)CC3)CC2)n1								> 85			
O[C@H]1CC[C@H](Nc2nccc(-c3n[nH]c4ccccc34)n2)CC1	97	87	92	< 50	100	92	100	98	88	< 50	80
O=C([C@H]1CC[C@H](Nc2nccc(-n3nnc4ccccc43)n2)CC1)N1CCOCC1	90	97	93	< 50	< 50	80	71	< 50	< 50	< 50	< 50
N[C@H]1CC[C@H](Nc2nccc(-n3nnc4ccccc43)n2)CC1	84	100	99	< 50	84	< 50	< 50	89	< 50	< 50	< 50

Further lines, results first:

inhibition [1] [%]	inhibition [2] [%]	inhibition [3] [%]	inhibition [4] [%]	inhibition [5] [%]	inhibition [6] [%]	inhibition [7] [%]	inhibition [8] [%]	inhibition [9] [%]	inhibition [10] [%]	inhibition [11] [%]	SMILES
< 50	75	< 50	< 50	< 50	< 50	63	76	87	< 50	< 50	O[C@H]1CC[C@H](Nc2nccc(-n3ncc4ccccc43)n2)CC1
< 50	< 50	< 50	< 50	< 50	< 50	< 50	73	80	< 50	< 50	O[C@H]1CC[C@H](Nc2nccc(-n3ccc4ccccc43)n2)CC1
